Assay outcomes from PubChem.
Only some compounds are listed: those with a hit (about 2.8% of all), similar ones and a draw of the others.
HTRA1 inhibitor = blocks human HTRA1 serine peptidase. recombinant HTRA1, FP-rhodamine activity-based probe, fluorescence polarization. inhibition, % at 5.96 µM. 340,000 tested, 0.5% active. AID 504803; in the data active = inhibition above about 36%
PAFAH2 FP inh = inhibitors of human PAFAH2; inhibition, % at 3.39 µM; 340,000 tested, 0.99% active; recombinant PAFAH2, FP-rhodamine activity probe, fluorescence polarization; Q99487;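 active = inhibition above the mean over all tested compounds plus 3 SD, cut at about 30% in these data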;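 also: inhibitors block probe labeling of enzyme so polarization drops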
PAFAH1B3 FP inh = PAFAH1B3 (human) inhibition. recombinant PAFAH1B3, FP-rhodamine probe, fluorescence polarization. inhibition, % at 3.39 µM. 340,000 tested, 0.28% active. AID 492972;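 active = inhibition above the screen-wide average of all tested compounds plus 3 SD, cut at about 25% in these data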
ABHD4 inh = inhibits mouse alpha/beta hydrolase domain 4 | Q8VD66 | 370,000 tested, 0.54% active | purified mABHD4, FP-Rh probe fluorescence polarization | AID 720543 | inhibition, % at 8.92 µM;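 active = inhibition exceeding the mean over every tested compound plus 3 SD, cut at about 30% in these data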
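Doses – 8.92 µM, single dose · Material – wild-type mouse ABHD4 protein · Replication – single well per compound (singlicate) · Measure – percent inhibition of probe binding, normalized to plate controls · Schedule – 45 min compound pre-incubation plus 60 min probe step, 25 °C · Detection – fluorescence polarization with parallel and perpendicular emission, 525/598 nm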
pPAFAH FP inh = pPAFAH (human) enzyme inhibition. Q13093. recombinant pPAFAH, FP-rhodamine probe fluorescence polarization. inhibition, % at 3.39 µM. 330,000 tested, 1.5% active;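 active = inhibition above the mean inhibition across the screen plus 3 SD, cut at about 25% in these data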;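 also: inhibitors block binding of the rhodamine activity-based probe so polarization drops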
Target sequence (Q13093 whole entry, looked up): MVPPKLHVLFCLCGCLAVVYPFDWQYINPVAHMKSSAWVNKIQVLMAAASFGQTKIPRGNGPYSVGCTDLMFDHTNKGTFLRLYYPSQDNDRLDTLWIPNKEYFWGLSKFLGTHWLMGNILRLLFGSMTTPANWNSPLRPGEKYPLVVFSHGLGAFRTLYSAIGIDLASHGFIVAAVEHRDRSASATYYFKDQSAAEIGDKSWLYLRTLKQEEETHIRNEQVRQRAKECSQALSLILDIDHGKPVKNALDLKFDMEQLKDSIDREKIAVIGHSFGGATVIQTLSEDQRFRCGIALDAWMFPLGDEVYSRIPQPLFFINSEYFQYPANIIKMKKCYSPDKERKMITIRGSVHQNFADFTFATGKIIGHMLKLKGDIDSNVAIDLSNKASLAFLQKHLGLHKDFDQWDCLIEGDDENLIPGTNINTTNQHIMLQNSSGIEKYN
PAFAH1B2 inh = inhibitors of human PAFAH1B2; 340,000 tested, 1.2% active; inhibition, % at 3.39 µM; recombinant PAFAH1B2, FP-rhodamine activity probe, fluorescence polarization; AID 492953;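 active = inhibition above the mean of all tested compounds plus 3 SD, cut at about 24% in these data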
Target sequence (P68402 whole entry, looked up): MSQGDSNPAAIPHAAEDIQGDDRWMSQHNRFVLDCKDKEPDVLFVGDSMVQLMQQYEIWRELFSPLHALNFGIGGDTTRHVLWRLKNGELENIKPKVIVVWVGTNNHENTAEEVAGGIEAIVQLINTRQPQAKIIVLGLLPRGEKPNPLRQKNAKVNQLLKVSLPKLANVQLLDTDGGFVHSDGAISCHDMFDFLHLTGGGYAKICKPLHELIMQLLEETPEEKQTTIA
pPAFAH FP conf = confirmation of human plasma PAF acetylhydrolase (pPAFAH) inhibitors; shares compounds with pPAFAH FP inh; recombinant pPAFAH, FP-Rh probe fluorescence polarization; inhibition, % at 3.39 µM; 2,300 tested, 72% active; AID 463230;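 active = mean inhibition of the triplicate above the hit cutoff set for the earlier primary screen, cut at about 25% in these data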
Hits are given with their value; - = inactive; . = not tested or not shown.

SMILES	HTRA1 inhibitor	PAFAH2 FP inh	PAFAH1B3 FP inh	ABHD4 inh	pPAFAH FP inh	PAFAH1B2 inh	pPAFAH FP conf
O=C(NCCC(=O)N(CCc1ccccc1)Cc1ccccc1)c1ccccc1Cl	-	-	-	-	46.0	-	-
CC(/C=N/NC(=O)Cc1cc(=O)[nH][nH]1)=C\c1ccccc1	-	-	-	-	53.8	-	-
CCCCC1CC(/C(C)=N/NC(N)=O)OC1=O (stereo not drawn)	-	-	-	-	58.2	-	-
COc1ccc(-c2cc(C(=O)NN=Cc3cccn3C)[nH]n2)cc1	.	.	.	-	.	.	.
O=C(O)/C(CC(=O)c1ccc(Cl)cc1)=N/Nc1ccc([N+](=O)[O-])cc1[N+](=O)[O-]	-	-	-	-	35.2	-	71.5
CC(C)Oc1ccc(CNCCC2(C(C)C)CCOC(C)(C)C2)cc1 (stereo not drawn)	-	-	-	-	56.8	-	-
Cc1cnc(C(=O)Nc2ccccc2C(=O)N2CCOCC2)cn1	-	-	-	-	37.4	-	-
Cc1ccc(-c2nnc(NC(=O)COc3ccc(F)cc3Cl)o2)cc1C	.	.	.	-	.	.	.
Cc1cccc(C)c1NC(=O)CN(C)C(=O)c1cc(S(=O)(=O)N(C)C)ccc1N1CCCC1	-	-	-	-	35.3	-	-
C[C@H]1CN([C@@H](C)CO)C(=O)c2cccc(NS(=O)(=O)c3ccc(F)cc3)c2O[C@H]1CN(C)Cc1ccc(Cl)c(Cl)c1	-	-	-	-	37.3	-	45.8
CCCc1cc2c(-c3ccccc3)cc(=O)oc2cc1OCc1ccc(C(=O)O)o1	-	-	-	-	53.8	-	47.5
Cc1cc(C)c(S(=O)(=O)/N=C2\C=CC(=O)C(Cl)=C2)c(C)c1	-	30.5	-	.	65.5	-	56.8
O=C(NCCc1ccccc1)OCc1cn(Cc2ccc(F)c(F)c2)nn1	.	.	.	-	.	.	.
N#CC1=C(N)C2=C(N3CCCCC3)CCCC2C1(C#N)C#N (stereo not drawn)	-	39.6	46.1	.	38.0	25.9	-
COc1cc(OC)c(OC)cc1/C=C1\Oc2cc(OCC(=O)N3Cc4ccccc4C[C@H]3C(=O)O)ccc2C1=O	-	-	-	.	37	-	44
COc1ccc(/C=C/C(=O)OCC(=O)c2ccccc2F)cc1	-	-	-	-	-	-	.
CC(=O)Nc1ccc(S(=O)(=O)N2c3ccc(F)cc3CCC2C)cc1 (stereo not drawn)	-	-	-	-	-	-	.
O=C(NC1CCCCN(Cc2cccc(Cl)c2)C1=O)c1ccc(F)cc1 (stereo not drawn)	.	.	.	-	.	.	.
NS(=O)(=O)c1ccc(N/C=C\C(=O)c2ccc(F)cc2)cc1	-	-	-	-	-	-	.
COc1ccc(Cl)cc1C(=O)NNC(=O)c1[nH]c(C)c(C(C)=O)c1C	-	-	-	-	54.4	-	-
CCNc1c2c3c(cccc3n(C)c1=O)C(=O)c1ccccc1-2	.	.	.	.	52.8	.	45.1
COC(=O)c1cc(-c2ccc(Oc3ccccc3)cc2)c(=O)n2c1CCC2	.	.	.	-	.	.	.
Cc1c(NC(=S)N/N=C/c2cc([N+](=O)[O-])ccc2O)c(=O)n(-c2ccccc2)n1C	-	-	-	-	47.2	-	-
COc1ccc(CNCC#Cc2ccc(C)cc2)c(OC)c1	.	.	.	-	.	.	.
Brc1ccc2c(c1)OCCOCCOc1cc(Br)ccc1OCCOCCOCCO2	-	-	-	.	68.2	-	59.5
SMILES	HTRA1 inhibitor	PAFAH2 FP inh	PAFAH1B3 FP inh	ABHD4 inh	pPAFAH FP inh	PAFAH1B2 inh	pPAFAH FP conf
O=C1CCC(=O)N1c1ccc(-c2nc3sc4c(c3c(=O)o2)CCC4)cc1	-	-	-	-	-	-	.
O=[N+]([O-])c1cc(Br)cc(C=Nc2ccc3c(c2)OCO3)c1O	-	-	-	-	40.9	-	51.8
COC[C@@H]1CCCN1c1ccc2c(c1)O[C@H]1CCN(C1)S2(=O)=O	.	.	.	-	.	.	.
C[C@@H]1COc2cc(Br)ccc2S(=O)(=O)N1Cc1cn(Cc2ccccc2)nn1	.	.	.	-	.	.	.
CN1C(=O)c2cccc(NCCCN3C(=O)c4ccccc4C3=O)c2C1=O	-	-	-	-	-	-	.
O=C(CCNS(=O)(=O)c1ccccc1)NNC(=O)COc1ccccc1F	-	-	-	-	-	-	.
Cc1ccc(S(=O)(=O)n2nc(OC(=O)c3cccc(F)c3)cc2N)cc1	-	-	-	-	-	-	.
Cc1ccc(S(=O)(=O)Nc2cc(C(=O)O)ccc2N2CCC(C)CC2)cc1C	.	.	.	-	.	.	.
COc1cc(C(=O)NCCCN2CCCC2=O)cc(Br)c1OCc1ccccc1	-	-	-	-	79.4	-	-
CCOC(=O)CC[C@H]1CC[C@]2(CCCN(C(=O)C(C)(C)C)C2)O1	.	.	.	-	.	.	.
O=C(N/N=C/c1cc([N+](=O)[O-])ccc1O)c1cccc2cc[nH]c12	-	-	-	-	60.8	-	51.8
COc1ccc(NC(=S)NC(=O)/C=C/c2ccco2)cc1	-	-	-	-	-	-	.
O=C(Nc1cccc(Cl)c1)Nc1nnc(-c2ccncc2)s1	-	-	-	-	42	-	35
COc1ccccc1C(=O)OCCCN=C1NS(=O)(=O)c2ccccc21	-	-	-	-	-	-	.
O=C(COC(=O)CNC(=O)c1ccccc1)Nc1ccc(F)c([N+](=O)[O-])c1	-	-	-	-	37.5	-	-
CCOC(=O)c1[nH]c(C)c(C(=O)OCC(=O)N2CCc3ccccc32)c1C	-	-	-	-	-	-	.
CCOc1ccc(C=NNc2ccc(S(=O)(=O)Nc3ccccc3C(=O)O)cc2[N+](=O)[O-])cc1	-	-	-	.	56.6	-	85.8
CN1CC(=O)N2[C@@H](C[C@]3(c4c[nH]c5ccccc45)c4ccccc4N(S(=O)(=O)c4ccccc4)[C@H]23)C1=O	.	.	.	-	.	.	.
Cc1nn(-c2ccccc2)c2c1C(c1ccc([N+](=O)[O-])cc1)N1C(=N2)C(=O)Nc2ccccc21 (stereo not drawn)	-	-	-	-	-	-	.
CCS(=O)(=O)c1ccc(O)c(NC(=O)COc2ccc(OC)cc2)c1	-	-	-	-	-	-	.
CCCCNc1nc2ccccc2[nH]1	-	-	-	-	-	-	.
C=CC(C)(C)c1c(O)c(CC=C(C)C)c(O)c2c(=O)c3ccc(O)c(O)c3oc12	36.5	-	-	.	45.4	-	49.3
Cc1nc(NC(=O)COC(=O)CCc2ccccc2)c(Cl)cc1Cl	-	-	-	-	-	-	.
COc1ccc(S[C@]2(C(=O)N(C)C)CC(=O)N(c3ccc(Cl)cc3)[C@@H]2c2ccc(OC)cc2)cc1	.	.	.	-	.	.	.
O=S(=O)(Nc1ccc(N=Nc2ccccc2)cc1)c1ccccc1	-	-	-	-	67.1	-	70.3
CCN(CC)C(=O)CC[C@@H]1CC[C@]2(CCCN(Cc3ccc(Cl)cc3)C2)O1	.	.	.	-	.	.	.
Cc1nn(-c2ccccc2)c(/N=C/c2ccccc2O)c1-c1ccccc1	-	-	-	-	34.5	-	-
